Measurements as given in ChEMBL document CHEMBL1124947, “Cationic antiprotozoal drugs. Trypanocidal activity of 2-(4'-formylphenyl)imidazo[1,2-a]pyridinium guanylhydrazones and related derivatives of quaternary heteroaromatic compounds” (J Med Chem, 1990).

Experiments:
Assay type in all cases: functional
Mus musculus [1] = test: Trypanocidal Activity at I.C.E. value 0.46 when administered subcutaneously.
How it was run: (§1)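 Blood-stage T. rhodesiense infection came from a standard inoculum lethal to all untreated mice. Drug was given by subcutaneous injection to groups of five mice. Survival beyond 30 days counted as cure. […] Sub-curative doses scored 0, and data were normalized at each dose.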

Mus musculus [2] = test: Trypanocidal Activity at I.C.E. value 0.58 when administered subcutaneously.
How it was run: (§2)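 Mice, in groups of five per dose, were given a standard inoculum of blood-stage T. rhodesiense that is lethal to all untreated controls, then dosed subcutaneously. Usually 11 dose levels were used (2^n × 0.42 mg/kg).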

Mus musculus [3] = test: Trypanocidal Activity at I.C.E. value 0.18 when administered subcutaneously.
[4] = tested on: Trypanosoma brucei rhodesiense; test: In Vitro measurement of inhibition of leucine uptake in cell culture of Trypanosoma rhodesiense; conditions: read-out: ID50 (the source's name)
How it was run: (§3)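 Trypanosomes harvested from infected rats, cultured 3 h with several concentrations of drug, usually 0.1–100 µg/mL. Radiolabeled L-leucine uptake measured. ID50 is the concentration in µg/mL giving 50% inhibition of incorporation.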

[5] = tested on: Trypanosoma brucei rhodesiense; test: In Vitro measurement of inhibition of thymidine uptake in cell culture of Trypanosoma rhodesiense; conditions: read-out: ID50 (the source's name)
How it was run: (§4)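 Parasites harvested from infected rats and incubated 3 h across a drug concentration series, usually 0.1–100 µg/mL. Incorporation of radiolabeled thymidine measured. ID50 is the concentration (µg/mL) producing 50% inhibition.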

Mus musculus [6] = test: Trypanocidal Activity at I.C.E. value 0.26 when administered subcutaneously.; how it was run: as §1
Mus musculus [7] = test: Trypanocidal Activity at I.C.E. value 0.35 when administered perorally.
Mus musculus [8] = test: Trypanocidal Activity at I.C.E. value 0.67 when administered subcutaneously.; how it was run: as §2
Mus musculus [9] = test: Trypanocidal Activity at I.C.E. value 0.64 when administered subcutaneously.; how it was run: as §2
Mus musculus [10] = test: Trypanocidal Activity at I.C.E. value 0.61 when administered perorally.
Mus musculus [11] = test: Trypanocidal Activity at I.C.E. value 0.48 when administered perorally.
Mus musculus [12] = test: Trypanocidal Activity at I.C.E. value 0.24 when administered perorally.
Mus musculus [13] = test: Trypanocidal Activity at I.C.E. value 0.17 when administered subcutaneously.
Mus musculus [14] = test: Trypanocidal Activity at I.C.E. value 0.23 when administered subcutaneously.; how it was run: as §1
Mus musculus [15] = test: Trypanocidal Activity at I.C.E. value 0.21 when administered subcutaneously.
Mus musculus [16] = test: Trypanocidal Activity at I.C.E. value 0.10 when administered perorally.
[17] = tested on: Trypanosoma brucei rhodesiense; test: In Vitro measurement of inhibition of Leucine uptake in cell culture of Trypanosoma rhodesiense.; conditions: read-out: ID50 (the source's name); how it was run: as §3
Mus musculus [18] = test: Trypanocidal Activity at I.C.E. value 0.39 when administered subcutaneously.; how it was run: as §1
[19] = tested on: Trypanosoma brucei rhodesiense; test: In Vitro measurement of inhibition of thymidine uptake in cell culture of Trypanosoma rhodesiense.; conditions: read-out: ID50 (the source's name); how it was run: as §4
Mus musculus [20] = test: Trypanocidal Activity at I.C.E. value 0.37 when administered subcutaneously.; how it was run: as §1
Mus musculus [21] = test: Trypanocidal Activity at I.C.E. value 0.69 when administered subcutaneously.; how it was run: as §2
Mus musculus [22] = test: Trypanocidal Activity at I.C.E. value 0.33 when administered subcutaneously.; how it was run: as §1
Mus musculus [23] = test: Trypanocidal Activity at I.C.E. value 0.30 when administered subcutaneously.; how it was run: as §1
Mus musculus [24] = test: Trypanocidal Activity at I.C.E. value 0.27 when administered subcutaneously.; how it was run: as §1

Molecule Br.CC(NC(=N)N/N=C/c1ccc(-c2cn3ccccc3[n+]2C)cc1)c1ccco1.[Br-] (centres undefined) has a CD50 (Mus musculus [1]) of 1.6 mg/kg.

For C/N=C(\NC)N/N=C/c1ccc(-c2cn3ccccc3[n+]2C)cc1.I.[I-], the CD50 (Mus musculus [2]) was 0.2 mg/kg.

C[n+]1c(-c2ccc(/C=N/Nc3ccccn3)cc2)cn2ccccc21.Cc1ccc(S(=O)(=O)[O-])cc1 was tested, and the CD50 (Mus musculus [3]) was 212 mg/kg.

In the case of C[n+]1c(COc2ccc(C(=N)N)cc2)cn2ccccc21.Cl.[Cl-], the IC50 [4] is reported as 12 µg/mL, the IC50 [5] is reported as 0.7 µg/mL and the CD50 (Mus musculus [6]) is reported as 3.3 mg/kg.

For Br.CCNC(=N)N/N=C/c1ccc(-c2cn3cc(C)ccc3[n+]2C)cc1.[Br-], the CD50 (Mus musculus [7]) was 26 mg/kg and the CD50 (Mus musculus [8]) was 0.4 mg/kg.

Br.CC/N=C(\NCC)N/N=C/c1ccc(/C=C/c2n(C)cc[n+]2C)cc1.[Br-] was tested, and the CD50 (Mus musculus [1]) was 1.6 mg/kg.

For Br.Cn1cc[n+](C)c1/C=C/c1ccc(/C=N/NC2=NCCN2)cc1.[Br-], the CD50 (Mus musculus [9]) was 1.6 mg/kg.

Br.C[n+]1c(-c2ccc(/C=N/NC3=NCCCN3)cc2)cn2ccccc21.[Br-] gave a CD50 (Mus musculus [10]) of 6.6 mg/kg and a CD50 (Mus musculus [8]) of 0.1 mg/kg.

Br.CN(C)C(=N)N/N=C/c1ccc(OCc2cn3ccccc3[n+]2C)cc1.[Br-] gave a CD50 (Mus musculus [6]) of 3.3 mg/kg.

In the case of Br.CC[S+]([O-])c1ccc2n(c1)cc(-c1ccc(/C=N/NC(=N)N)cc1)[n+]2C.[Br-] (centres undefined), the CD50 (Mus musculus [9]) is reported as 1.6 mg/kg.

Br.Cn1c(COc2ccc(/C=N/NC(=N)N)cc2)[n+](C)c2ccccc21.[Br-] was tested, and the CD50 (Mus musculus [8]) was 0.4 mg/kg, the IC50 [4] was 6.1 µg/mL and the IC50 [5] was 1.9 µg/mL. The CD50 (Mus musculus [11]) was 13 mg/kg.

Molecule CC(=O)Nc1ccc(-c2cn3ccccc3[n+]2C)cc1.[I-] has a CD50 (Mus musculus [12]) of 106 mg/kg, an IC50 [4] of over 10 µg/mL and an IC50 [5] of over 10 µg/mL. For the same molecule, the CD50 (Mus musculus [13]) was 212 mg/kg.

Cc1ccc(S(=O)(=O)O)cc1.Cc1ccc(S(=O)(=O)[O-])cc1.Cn1cc[n+](C)c1COc1ccc(/C=N/NC(=N)N2CCCC2)cc1 showed a CD50 (Mus musculus [14]) of 6.6 mg/kg.

In the case of Br.CN1CCN(C(=N)N/N=C/c2ccc(-c3cn4ccccc4[n+]3C)cc2)CC1.[Br-], the CD50 (Mus musculus [15]) is reported as 3.3 mg/kg.

With C[n+]1c(-c2ccc(C(=N)N)cc2)cn2ccccc21.Cl.[Cl-] the CD50 (Mus musculus [15]) was 26 mg/kg.

For Br.CCNC(=N)N/N=C/c1ccc(OCc2cccc[n+]2C)cc1.[Br-], the CD50 (Mus musculus [3]) was 6.6 mg/kg and the CD50 (Mus musculus [16]) was 212 mg/kg.

Work on Cc1ccc(S(=O)(=O)O)cc1.Cc1ccc(S(=O)(=O)[O-])cc1.Cc1ccc2n(c1)cc(-c1ccc(/C=N/NC(=N)N3CCSC3)cc1)[n+]2C yielded an IC50 [17] of 0.5 µg/mL, a CD50 (Mus musculus [18]) of 6.6 mg/kg and an IC50 [19] of over 10 µg/mL.

Br.Cc1ccc2n(c1)cc(-c1ccc(/C=N/NC(=N)NN3CCOCC3)cc1)[n+]2C.[Br-] gave a CD50 (Mus musculus [20]) of 3.3 mg/kg.

Work on Br.Cc1ccc2n(c1)cc(/C=C/c1ccc(/C=N/NC(=N)NO)cc1)[n+]2C.[Br-] yielded a CD50 (Mus musculus [21]) of 3.3 mg/kg.

Molecule Br.CNC(=N)N/N=C/c1ccc(-c2c([N+](=O)[O-])n3ccccc3[n+]2C)cc1.[Br-] has an IC50 [4] of 3.4 µg/mL, an IC50 [5] of 5.4 µg/mL and a CD50 (Mus musculus [22]) of 0.4 mg/kg.

Br.Cc1cccc2n1cc(COc1ccc(/C=N/NC3=NCCN3)cc1)[n+]2C.[Br-] gave a CD50 (Mus musculus [9]) of 0.8 mg/kg.

For Br.CC/N=C(\NCC)N/N=C/c1ccc(OCc2n(C)cc[n+]2C)cc1.[Br-], the CD50 (Mus musculus [23]) was 13 mg/kg.

In the case of Br.CCSc1ccc2n(c1)cc(-c1ccc(/C=N/NC3=NCCN3)cc1)[n+]2C.[Br-], the CD50 (Mus musculus [21]) is reported as 3.3 mg/kg.

Work on C[n+]1ccc(COc2ccc(/C=N/NC(=O)c3ccc(N)cc3)cc2)cc1.Cc1ccc(S(=O)(=O)[O-])cc1 yielded a CD50 (Mus musculus [24]) of 26 mg/kg.

Molecule C[n+]1c(COc2ccc(/C=N/Nc3ccccn3)cc2)cn2ccccc21.Cc1ccc(S(=O)(=O)[O-])cc1 has an IC50 [4] of 10.1 µg/mL, an IC50 [5] of 7.9 µg/mL and a CD50 (Mus musculus [14]) of 53 mg/kg.

Br.Cn1cc[n+](C)c1COc1ccc(/C=N/NC2=NCCN2)cc1.[Br-] was tested, and the CD50 (Mus musculus [20]) was 3.3 mg/kg.

With Br.C/N=C(/NC)N/N=C/c1ccc(-c2cn3ccc(C)cc3[n+]2C)cc1.[Br-] the CD50 (Mus musculus [2]) was 0.4 mg/kg.
